Reference: PMC3963287 (Bioorganic & medicinal chemistry letters, 2014)

Legend:
[1] = tested on: long chain fatty acyl-CoA synthetase (ACSL); experiment: Inhibition of ACSL activity in solubilized brain endothelial bEND3 cells; type: biochemical
[2] = tested on: ACSL in bEND3 brain endothelial cells; experiment: In situ [14C]-palmitate incorporation into extractable lipids of bEND3 cells; type: cell-based; conditions: for Inhibition of [14C]-palmitate incorporation into extractable lipids: compounds at 15 μM, Figure 3A; for Potency ratio (rank order) for inhibition of [14C]-palmitate incorporation into extractable lipids: triacsin C at 1.5 μM, all other compounds at 15 μM
Outline: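 bEND3 brain endothelial cells incubated with [14C]-palmitate, with test compounds at 15 μM or the reference ACSL inhibitor at 1.5 μM. Radioactivity measured in extractable lipid (fmoles [14C]-palmitate/μg lipid), aqueous fraction and media; total recovery summed from lipid, aqueous and media. Compared to untreated controls by one-way ANOVA with Dunnett's t test; n = 3–9 independent experiments.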

rotavirus = conditions: cited from earlier work
[3] = tested on: leukocyte recruitment (rolling, adhesion, extravasation); experiment: L-NAME induced leukocyte recruitment in post-capillary venules of the mesentery; type: in vivo; conditions: 120 minutes; for Inhibition of leukocyte rolling, adhesion and extravasation: 5 or 50 μM compound 1, 50 μM compound 9
[4] = tested on: leukocyte recruitment (rolling, adhesion, extravasation); conditions: 5μM; cited from earlier work
[5] = aqueous; no reference given; cited from earlier work

In the case of `CCC/C=C/C/C=C/C=C/CNc1ccc(C(=O)O)cc1` [Compound 1], the “Potency relative to triacsin C in the ACSL assay” value [1] is reported as “one-tenth as potent as triacsin C”, the “Inhibition of [14C]-palmitate incorporation into extractable lipids” value [2] is reported as “significant inhibition” and the “Potency ratio (rank order) for inhibition of [14C]-palmitate incorporation into extractable lipids” value [2] is reported as “triacsin C > 3 > 1 > 4 > 9 = 7 > 2”. For the same compound, the “Potency relative to triacsin C as inhibitor of rotavirus replication” value (rotavirus) was “at least twice as potent as triacsin C”, the “Rolling, adhesion and extravasation rates / recruitment” value ([3]; 5 μM) was “inhibited the recruitment to about half the extent as at 50 μm” and the “Rolling, adhesion and extravasation rates / recruitment” value ([3]; 50 μM) was “not different from each other nor were they different from vehicle alone”. For the same compound, the “Inhibition of leukocyte rolling, adhesion and extravasation” value [3] was “significantly inhibited rolling, adhesion, and extravasation”.
With `CCC/C=C/C/C=C/C=N/N1CCCS1(=O)=O` [Compound 2] the “Folds less active compared with compound 3” value [1] was over 30 folds and the “Potency ratio (rank order) for inhibition of [14C]-palmitate incorporation into extractable lipids” value [2] was “triacsin C > 3 > 1 > 4 > 9 = 7 > 2”.
In the case of `C=CCCCCCCCCCNc1ccc(C(=O)O)cc1` [Compound 3], the “Inhibition of [14C]-palmitate incorporation into extractable lipids” value [2] is reported as “significant inhibition” and the “Potency ratio (rank order) for inhibition of [14C]-palmitate incorporation into extractable lipids” value [2] is reported as “triacsin C > 3 > 1 > 4 > 9 = 7 > 2”.
In the case of `C=CCCCCCCCCCNc1ccc(C(=O)O)c(O)c1` [Compound 4], the “Inhibition of [14C]-palmitate incorporation into extractable lipids” value [2] is reported as “significant inhibition” and the “Potency ratio (rank order) for inhibition of [14C]-palmitate incorporation into extractable lipids” value [2] is reported as “triacsin C > 3 > 1 > 4 > 9 = 7 > 2”.
For `CCC/C=C/C/C=C/CN(O)/N=N/c1ccc(C(=O)O)cc1` [Compound 7], the “Inhibition of [14C]-palmitate incorporation into extractable lipids” value [2] was “significant inhibition” and the “Potency ratio (rank order) for inhibition of [14C]-palmitate incorporation into extractable lipids” value [2] was “triacsin C > 3 > 1 > 4 > 9 = 7 > 2”.
With `CCC/C=C/C/C=C/C=C/CNN1CCCS1(=O)=O` [Compound 8] the “Folds less active compared with compound 3” value [1] was over 30 folds.
With `C=CCCCCCCCCCNO` [Compound 9] the “Inhibition of [14C]-palmitate incorporation into extractable lipids” value [2] was “significant inhibition”, the “Potency ratio (rank order) for inhibition of [14C]-palmitate incorporation into extractable lipids” value [2] was “triacsin C > 3 > 1 > 4 > 9 = 7 > 2” and the “Rolling, adhesion and extravasation rates / recruitment” value ([3]; 50 μM) was “about as effective as compound 1 at 5 μM”. The “Inhibition of leukocyte rolling, adhesion and extravasation” value [3] was “significantly inhibited rolling, adhesion, and extravasation”.
In the case of `CCC/C=C/C/C=C/C=C/C=N/NN=O` [Triacsin C, reference compound], the “Times more potent than compound 3” value [1] is listed as “about 10 times”, the “Neutrophil recruitment in a model of ischemia” value [4] is listed as “virtually abolished neutrophil recruitment” and the “Potency ratio (rank order) for inhibition of [14C]-palmitate incorporation into extractable lipids” value [2] is listed as “triacsin C > 3 > 1 > 4 > 9 = 7 > 2”. The “Rolling, adhesion and extravasation rates / recruitment” value ([3]; 5 μM) was “not different from each other nor were they different from vehicle alone”.
For `CCCCCCCCCCCCCCCC(=O)SCCNC(=O)CCNC(=O)[C@H](O)C(C)(C)COP(=O)(O)OP(=O)(O)OC[C@H]1O[C@@H](n2cnc3c(N)ncnc32)[C@H](O)[C@@H]1OP(=O)(O)O` [palmitoyl CoA], the Water solubility [5] is given as “about 1.74 g/L”.
